Source: ChEMBL document CHEMBL2380298, “Synthesis and antimicrobial activity of novel amphiphilic aromatic amino alcohols” (2013)

Tests used:
Type in all cases: functional
[1] = tested on: Staphylococcus epidermidis; assay: Antimicrobial activity against Staphylococcus epidermidis ATCC 12228 by broth dilution method
Staphylococcus aureus [2] = assay: Antimicrobial activity against Staphylococcus aureus ATCC 29213 by broth dilution method; conditions: Staphylococcus aureus, ATCC 29213
Staphylococcus aureus [3] = assay: Bactericidal activity against methicillin-resistant Staphylococcus aureus clinical isolate 264 after 24 hrs; conditions: isolate 264, 24 h
Summary of the method: (§1)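 Bactericidal concentration: 0.1 ml from wells at the MIC dilution and the dilutions on either side was streaked onto tryptic soy agar and incubated 24 h. It was taken as the lowest drug concentration giving no growth (100% killing).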

Staphylococcus aureus [4] = assay: Bactericidal activity against methicillin-resistant Staphylococcus aureus clinical isolate 260 after 24 hrs; conditions: isolate 260, 24 h; summary of the method: as §1
Staphylococcus aureus [5] = assay: Bactericidal activity against methicillin-resistant Staphylococcus aureus clinical isolate 259 after 24 hrs; conditions: isolate 259, 24 h; summary of the method: as §1
Staphylococcus aureus [6] = assay: Bactericidal activity against methicillin-resistant Staphylococcus aureus clinical isolate 257 after 24 hrs; conditions: isolate 257, 24 h; summary of the method: as §1
Staphylococcus aureus [7] = assay: Bactericidal activity against methicillin-resistant Staphylococcus aureus clinical isolate 255 after 24 hrs; conditions: isolate 255, 24 h; summary of the method: as §1
Staphylococcus aureus [8] = assay: Bactericidal activity against methicillin-resistant Staphylococcus aureus clinical isolate 238 after 24 hrs; conditions: isolate 238, 24 h; summary of the method: as §1
Staphylococcus aureus [9] = assay: Bactericidal activity against methicillin-resistant Staphylococcus aureus clinical isolate 237 after 24 hrs; conditions: isolate 237, 24 h; summary of the method: as §1
Staphylococcus aureus [10] = assay: Bactericidal activity against methicillin-resistant Staphylococcus aureus clinical isolate 236 after 24 hrs; conditions: isolate 236, 24 h; summary of the method: as §1
Staphylococcus aureus [11] = assay: Bactericidal activity against methicillin-resistant Staphylococcus aureus clinical isolate 235 after 24 hrs; conditions: isolate 235, 24 h; summary of the method: as §1
Staphylococcus aureus [12] = assay: Bactericidal activity against methicillin-resistant Staphylococcus aureus clinical isolate 232 after 24 hrs; conditions: isolate 232, 24 h; summary of the method: as §1
Staphylococcus aureus [13] = assay: Bactericidal activity against methicillin-resistant Staphylococcus aureus clinical isolate 231 after 24 hrs; conditions: isolate 231, 24 h; summary of the method: as §1
[14] = tested on: Staphylococcus epidermidis; assay: Bactericidal activity against Staphylococcus epidermidis ATCC 12228 after 24 hrs; conditions: ATCC 12228, 24 h
Summary of the method: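 MBC: after MIC determination, 0.1 ml from the MIC well and from two dilutions either side streaked on tryptic soy agar, incubated 24 h; MBC taken as lowest concentration giving no growth (100% kill).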

Staphylococcus aureus [15] = assay: Bactericidal activity against Staphylococcus aureus ATCC 29213 after 24 hrs; conditions: ATCC 29213, 24 h; summary of the method: as §1
Candida parapsilosis = assay: Antimicrobial activity against Candida parapsilosis ATCC 90030 by broth dilution method; conditions: Lodderomyces parapsilosis
Nakaseomyces glabratus = assay: Antimicrobial activity against Candida glabrata ATCC 18804 by broth dilution method
Candida albicans = assay: Antimicrobial activity against Candida albicans ATCC 22019 by broth dilution method
Candida tropicalis = assay: Antimicrobial activity against Candida tropicalis ATCC 750 by broth dilution method
Staphylococcus aureus [16] = assay: Antimicrobial activity against methicillin-resistant Staphylococcus aureus clinical isolate by broth dilution method
Staphylococcus aureus [17] = assay: Antimicrobial activity against methicillin-resistant Staphylococcus aureus clinical isolate 264 by broth dilution method
Staphylococcus aureus [18] = assay: Antimicrobial activity against methicillin-resistant Staphylococcus aureus clinical isolate 260 by broth dilution method
Staphylococcus aureus [19] = assay: Antimicrobial activity against methicillin-resistant Staphylococcus aureus clinical isolate 257 by broth dilution method
Staphylococcus aureus [20] = assay: Antimicrobial activity against methicillin-resistant Staphylococcus aureus clinical isolate 259 by broth dilution method
Staphylococcus aureus [21] = assay: Antimicrobial activity against methicillin-resistant Staphylococcus aureus clinical isolate 238 by broth dilution method
Staphylococcus aureus [22] = assay: Antimicrobial activity against methicillin-resistant Staphylococcus aureus clinical isolate 255 by broth dilution method
Staphylococcus aureus [23] = assay: Antimicrobial activity against methicillin-resistant Staphylococcus aureus clinical isolate 237 by broth dilution method
Staphylococcus aureus [24] = assay: Antimicrobial activity against methicillin-resistant Staphylococcus aureus clinical isolate 236 by broth dilution method
Staphylococcus aureus [25] = assay: Antimicrobial activity against methicillin-resistant Staphylococcus aureus clinical isolate 235 by broth dilution method
Staphylococcus aureus [26] = assay: Antimicrobial activity against methicillin-resistant Staphylococcus aureus clinical isolate 232 by broth dilution method
Staphylococcus aureus [27] = assay: Antimicrobial activity against methicillin-resistant Staphylococcus aureus clinical isolate 227 by broth dilution method
Staphylococcus aureus [28] = assay: Antimicrobial activity against methicillin-resistant Staphylococcus aureus clinical isolate 231 by broth dilution method
Staphylococcus aureus [29] = assay: Antimicrobial activity against methicillin-resistant Staphylococcus aureus clinical isolate 225 by broth dilution method
Staphylococcus aureus [30] = assay: Antimicrobial activity against methicillin-resistant Staphylococcus aureus clinical isolate 215 by broth dilution method
Staphylococcus aureus [31] = assay: Antimicrobial activity against methicillin-resistant Staphylococcus aureus clinical isolate 218 by broth dilution method
Staphylococcus aureus [32] = assay: Antimicrobial activity against methicillin-resistant Staphylococcus aureus clinical isolate 212 by broth dilution method
Staphylococcus aureus [33] = assay: Antimicrobial activity against methicillin-resistant Staphylococcus aureus clinical isolate 207 by broth dilution method
Staphylococcus aureus [34] = assay: Antimicrobial activity against methicillin-resistant Staphylococcus aureus clinical isolate 205 by broth dilution method
Staphylococcus aureus [35] = assay: Antimicrobial activity against methicillin-resistant Staphylococcus aureus clinical isolate 195 by broth dilution method
Staphylococcus aureus [36] = assay: Antimicrobial activity against methicillin-resistant Staphylococcus aureus clinical isolate 178 by broth dilution method
Staphylococcus aureus [37] = assay: Antimicrobial activity against methicillin-resistant Staphylococcus aureus clinical isolate 176 by broth dilution method
Pseudomonas aeruginosa = assay: Antimicrobial activity against Pseudomonas aeruginosa ATCC 27853 by broth dilution method
Escherichia coli = assay: Antimicrobial activity against Escherichia coli ATCC 11229 by broth dilution method; conditions: Escherichia coli, ATCC 11229

**Q.** With CCCCCCCCCCCCCCOc1ccc(CNC(CO)(CO)CO)cc1.Cl as the compound, how does the “-logMIC” value [1] read?
**A.** The value was 5.36.

**Q.** What about the MIC ([1]; Staphylococcus epidermidis, ATCC 12228) of the same compound?
**A.** Its MIC is 2 µg/mL.

**Q.** And the MIC (Staphylococcus aureus [2])?
**A.** The MIC was 2 µg/mL.

**Q.** What about the MBC (Staphylococcus aureus [3]) of the same compound?
**A.** Its MBC is 64 µg/mL.

**Q.** What about the MBC (Staphylococcus aureus [4]) of the same compound?
**A.** Its MBC is 8 µg/mL.

**Q.** And the MBC (Staphylococcus aureus [5])?
**A.** Its MBC is 2 µg/mL.

**Q.** What about the MBC (Staphylococcus aureus [6]) of the same compound?
**A.** Its MBC is 8 µg/mL.

**Q.** What about the MBC (Staphylococcus aureus [7]) of the same compound?
**A.** Its MBC is 16 µg/mL.

**Q.** And the MBC (Staphylococcus aureus [8])?
**A.** Its MBC is 4 µg/mL.

**Q.** And the MBC (Staphylococcus aureus [9])?
**A.** Its MBC is 4 µg/mL.

**Q.** And the MBC (Staphylococcus aureus [10])?
**A.** The MBC was 8 µg/mL.

**Q.** What about the MBC (Staphylococcus aureus [11]) of the same compound?
**A.** Its MBC is 8 µg/mL.

**Q.** What about the MBC (Staphylococcus aureus [12]) of the same compound?
**A.** Its MBC is 8 µg/mL.

**Q.** What about the MBC (Staphylococcus aureus [13]) of the same compound?
**A.** The MBC was 4 µg/mL.

**Q.** What about the MBC [14] of the same compound?
**A.** Its MBC is 512 µg/mL.

**Q.** And the MBC (Staphylococcus aureus [15])?
**A.** The MBC was 16 µg/mL.

**Q.** And the MIC (Candida parapsilosis)?
**A.** The MIC was 8 µg/mL.

**Q.** What about the MIC (Nakaseomyces glabratus) of the same compound?
**A.** The MIC was 8 µg/mL.

**Q.** And the MIC (Candida albicans)?
**A.** The MIC was 16 µg/mL.

**Q.** What about the MIC (Candida tropicalis) of the same compound?
**A.** The MIC was 32 µg/mL.

**Q.** What about the “-logMIC” value (Staphylococcus aureus [16]) of the same compound?
**A.** The value was 5.03.

**Q.** What about the MIC50 (Staphylococcus aureus [16]; Staphylococcus aureus) of the same compound?
**A.** The MIC50 was 8 µg/mL.

**Q.** And the MIC90 (Staphylococcus aureus [16]; Staphylococcus aureus)?
**A.** The MIC90 was greater than 1020 µg/mL.

**Q.** And the MIC (Staphylococcus aureus [17])?
**A.** Its MIC is 16 µg/mL.

**Q.** And the MIC (Staphylococcus aureus [18])?
**A.** Its MIC is 2 µg/mL.

**Q.** What about the MIC (Staphylococcus aureus [19]) of the same compound?
**A.** The MIC was 2 µg/mL.

**Q.** What about the MIC (Staphylococcus aureus [20]) of the same compound?
**A.** Its MIC is 2 µg/mL.

**Q.** What about the MIC (Staphylococcus aureus [21]) of the same compound?
**A.** Its MIC is 4 µg/mL.

**Q.** And the MIC (Staphylococcus aureus [22])?
**A.** The MIC was 8 µg/mL.

**Q.** And the MIC (Staphylococcus aureus [23])?
**A.** Its MIC is 4 µg/mL.

**Q.** What about the MIC (Staphylococcus aureus [24]) of the same compound?
**A.** Its MIC is 8 µg/mL.

**Q.** What about the MIC (Staphylococcus aureus [25]) of the same compound?
**A.** Its MIC is 4 µg/mL.

**Q.** What about the MIC (Staphylococcus aureus [26]) of the same compound?
**A.** The MIC was 8 µg/mL.

**Q.** What about the MIC (Staphylococcus aureus [27]) of the same compound?
**A.** Its MIC is greater than 1020 µg/mL.

**Q.** And the MIC (Staphylococcus aureus [28])?
**A.** The MIC was 2 µg/mL.

**Q.** And the MIC (Staphylococcus aureus [29])?
**A.** Its MIC is greater than 1020 µg/mL.

**Q.** What about the MIC (Staphylococcus aureus [30]) of the same compound?
**A.** Its MIC is greater than 1020 µg/mL.

**Q.** What about the MIC (Staphylococcus aureus [31]) of the same compound?
**A.** The MIC was 8 µg/mL.

**Q.** And the MIC (Staphylococcus aureus [32])?
**A.** The MIC was greater than 1020 µg/mL.

**Q.** And the MIC (Staphylococcus aureus [33])?
**A.** Its MIC is greater than 1020 µg/mL.

**Q.** And the MIC (Staphylococcus aureus [34])?
**A.** Its MIC is 16 µg/mL.

**Q.** And the MIC (Staphylococcus aureus [35])?
**A.** The MIC was 16 µg/mL.

**Q.** What about the MIC (Staphylococcus aureus [36]) of the same compound?
**A.** The MIC was 8 µg/mL.

**Q.** What about the MIC (Staphylococcus aureus [37]) of the same compound?
**A.** Its MIC is 16 µg/mL.

**Q.** What about the MIC (Pseudomonas aeruginosa) of the same compound?
**A.** The MIC was greater than 256 µg/mL.

**Q.** What about the MIC (Escherichia coli) of the same compound?
**A.** The MIC was greater than 256 µg/mL.
